High-throughput results: PubChem, Johns Hopkins Ion Channel Center
RGS4 act – RGS4 potentiators or activators, primary screen, cell-based, HEK293 M3R inducible RGS4, calcium flux | carbachol calcium flux Fluo4; stronger effect = lower value | B-score at 10 µM | 310,000 tested, 0.92% active;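 active = B-score of the integrated calcium signal more than 4 SD below the library mean, with starting fluorescence not abnormally high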;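 also: negative B-score means reduced calcium response which marks RGS4 activation or potentiation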
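test system = M3R-expressing HEK293 line, RGS4 induced by doxycycline | probe or stimulus = carbachol at ECmax as muscarinic agonist stimulus | timing = dye loading 30 min 37 °C, buffer rest 30 min RT | signal = calcium dye Fluo4 fluorescence | evaluation = B score from integrated fluorescence ratio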
MrgX1 antag – antagonists of human MrgX1 receptor, primary screen, HEK293 cells, Fluo-4 calcium flux; BAM8-22 antagonism; stronger effect = lower value; Mas-related G-protein coupled receptor member X1 (Homo sapiens), Q96LB2; 310,000 tested, 1.3% active; B-score at 10 µM;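 active = calcium-response B-score plate-corrected more than 3 library SD below zero, starting fluorescence within 5 deviations, no agonist response on first addition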;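 also: peak minus trough fluorescence over baseline after final BAM8-22 challenge near maximal dose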
Target sequence (Q96LB2 whole entry, looked up): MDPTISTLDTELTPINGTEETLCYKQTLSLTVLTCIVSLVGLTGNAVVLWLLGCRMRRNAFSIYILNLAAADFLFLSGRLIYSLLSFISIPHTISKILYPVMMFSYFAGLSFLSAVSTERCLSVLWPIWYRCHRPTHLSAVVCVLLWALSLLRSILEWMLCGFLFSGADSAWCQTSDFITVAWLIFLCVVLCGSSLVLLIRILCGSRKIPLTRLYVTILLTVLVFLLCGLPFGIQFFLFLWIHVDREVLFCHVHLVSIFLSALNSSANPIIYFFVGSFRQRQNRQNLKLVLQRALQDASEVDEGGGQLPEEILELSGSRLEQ
MrgX1 agonist – agonists of human MrgX1 receptor, primary screen, HEK293 cells, Fluo-4 calcium flux; Mas-related G-protein coupled receptor member X1 (Homo sapiens), Q96LB2; 310,000 tested, 0.44% active; AID 588627, 2011; Fluo-4 calcium fluorescence, agonist mode; stronger effect = higher value; B-score at 10 µM;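 active = calcium response B-score plate-corrected fluorescence ratio at least 3 library SD, with starting fluorescence B-score inside 5 SD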
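Material – MrgX1-expressing HEK293 cells · Input – 15,000 cells seeded per well · Dosing – compound as first of three additions · Times – overnight seeding, then 1 h dark dye loading · Measured by – kinetic Fluo-4 NW fluorescence of intracellular calcium · Read-out – B-scored fluorescence response ratio · Benchmarks – positive and negative control wells on each plate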
MrgX1 PAM – positive allosteric modulators of MrgX1, primary screen, HEK293 cells, Fluo-4 calcium flux; Mas-related G-protein coupled receptor member X1 (Homo sapiens), Q96LB2; FDSS; stronger effect = higher value; B-score at 10 µM; 310,000 tested, 0.63% active;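 active = plate-corrected calcium response at least 3 library SD above typical, normal starting fluorescence, not activating the receptor alone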;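 also: compound read alongside a low EC10 to EC30 dose of BAM8-22 agonist; peak minus trough fluorescence over baseline measured at the second addition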
RGS4 inh – RGS4 inhibitors, primary screen, cell-based, HEK293 M3R inducible RGS4, calcium flux | Regulator of G-protein signaling 4 (Homo sapiens), P49798 | Fluo-4 calcium flux; stronger effect = higher value; triggered by carbachol at its EC20 | B-score at 10 µM | 310,000 tested, 0.45% active;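 active = B-score, a plate-corrected calcium signal, over three deviations above library mean, with baseline fluorescence within five deviations of library mean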;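 also: RGS4 expression induced by doxycycline in cells with stable M3 receptor; B-score is computed from the integrated fluorescence ratio over baseline after carbachol; higher B-score means a larger calcium signal and so more RGS4 inhibition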
Target sequence (P49798 whole entry, looked up): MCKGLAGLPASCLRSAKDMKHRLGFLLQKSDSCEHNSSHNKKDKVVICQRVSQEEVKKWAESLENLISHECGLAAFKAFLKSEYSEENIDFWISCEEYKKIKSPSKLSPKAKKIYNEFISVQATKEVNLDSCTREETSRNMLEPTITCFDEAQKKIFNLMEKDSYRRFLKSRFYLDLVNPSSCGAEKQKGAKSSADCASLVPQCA
Active calls of the source: *. Shown are actives, neighbours in structure and some others; about 3.5% of the full set was active somewhere.

`Nc1nc(-c2ccccc2)c(-c2ccccc2)n1N` gave RGS4 act inactive, MrgX1 antag inactive, MrgX1 agonist inactive, MrgX1 PAM 9.3* and RGS4 inh inactive.
`COc1cc2c(cc1NC(=S)Nc1cccc(C(F)(F)F)c1)oc1ccccc12` gave RGS4 act inactive, MrgX1 antag -5.7*, MrgX1 agonist inactive, MrgX1 PAM inactive and RGS4 inh inactive.
`CCc1nc2ccccc2c(=O)n1NC(=O)c1c(O)c2ccccc2n(CC)c1=O` gave RGS4 act inactive, MrgX1 antag inactive, MrgX1 agonist inactive, MrgX1 PAM 12* and RGS4 inh inactive.
O=C(N/C(=C/c1ccc(F)cc1)C(=O)N1CCCCC1)c1ccco1 was read as RGS4 act inactive, MrgX1 antag inactive, MrgX1 agonist inactive, MrgX1 PAM inactive and RGS4 inh inactive.
For CCOC(=O)C1(C)NC(c2cccc(C)c2)C2C(=O)N(c3ccccc3)C(=O)C21 (stereo not drawn) the results were RGS4 act inactive, MrgX1 antag inactive, MrgX1 agonist inactive, MrgX1 PAM inactive and RGS4 inh inactive.
CCC(=O)Nc1cccc(C(=O)/C=C/c2ccccc2)c1 was read as RGS4 act inactive, MrgX1 antag inactive, MrgX1 agonist 35*, MrgX1 PAM inactive and RGS4 inh inactive.
`COC(=O)C1CCN(C(=O)COC(=O)CSc2ccc(C(N)=O)cc2[N+](=O)[O-])CC1` gave RGS4 act inactive, MrgX1 antag -6.4*, MrgX1 agonist inactive, MrgX1 PAM inactive and RGS4 inh inactive.
Screening Cc1c([C@@H]2C[C@H]3CN(Cc4cccc(Cl)c4)C(=O)[C@]34CCCN24)cnn1C returned RGS4 act inactive, MrgX1 antag inactive, MrgX1 agonist inactive, MrgX1 PAM inactive and RGS4 inh inactive.
For CCOc1ccc(C2C(C#N)=C(C)NC3=C2C(=O)c2ccccc23)cc1 (stereo not drawn) the results were RGS4 act inactive, MrgX1 antag inactive, MrgX1 agonist inactive, MrgX1 PAM inactive and RGS4 inh inactive.
`CN(C)CCCOc1cccc(Oc2ccccc2)c1` gave RGS4 act -7.5*, MrgX1 antag inactive, MrgX1 agonist inactive, MrgX1 PAM inactive and RGS4 inh inactive.
COc1cc(OC)c2cc(C(=O)N[C@@H](Cc3ccccc3)C(=O)O)n(C)c2c1 was read as RGS4 act inactive, MrgX1 antag inactive, MrgX1 agonist inactive, MrgX1 PAM inactive and RGS4 inh inactive.
`CC(C)c1ccc2nc3sc(C(=O)N4CCc5ccccc5C4)c(N)c3cc2c1` gave RGS4 act inactive, MrgX1 antag -5.8*, MrgX1 agonist inactive, MrgX1 PAM inactive and RGS4 inh inactive.
For COc1ccc(N2CCN(C(=O)Cn3nnc(-c4ccc(OC)c(OC)c4)n3)CC2)cc1 the results were RGS4 act inactive, MrgX1 antag inactive, MrgX1 agonist inactive, MrgX1 PAM inactive and RGS4 inh inactive.
`CCN(CC)CC(=O)N1c2ccccc2Sc2ccc(Cl)cc21` gave RGS4 act -9.8*, MrgX1 antag inactive, MrgX1 agonist inactive, MrgX1 PAM inactive and RGS4 inh inactive.
N#C[C@H]1C2OC2c2ccccc2N1C(=O)c1ccccc1 (stereo partly drawn) was read as RGS4 act inactive, MrgX1 antag -7.9*, MrgX1 agonist inactive, MrgX1 PAM inactive and RGS4 inh inactive.
O=c1[nH]c2ccc(Br)cc2c(-c2ccccc2)c1N1CCOCC1 was read as RGS4 act inactive, MrgX1 antag inactive, MrgX1 agonist inactive, MrgX1 PAM inactive and RGS4 inh inactive.
COc1cc(NS(=O)(=O)c2ccc(NC(C)=O)cc2)nc(OC)n1 was read as RGS4 act inactive, MrgX1 antag inactive, MrgX1 agonist inactive, MrgX1 PAM inactive and RGS4 inh inactive.
Screening COc1cc(C(C)=O)ccc1Oc1cc(NN2CCCCC2)c([N+](=O)[O-])cc1[N+](=O)[O-] returned RGS4 act inactive, MrgX1 antag inactive, MrgX1 agonist inactive, MrgX1 PAM inactive and RGS4 inh inactive.
Cc1ccc2occ(/C=N/NC(=O)c3ccc(O)cc3)c(=O)c2c1 was read as RGS4 act inactive, MrgX1 antag inactive, MrgX1 agonist inactive, MrgX1 PAM inactive and RGS4 inh inactive.
For COc1ccc(N2CCN(CCCNC(=O)C(=O)c3c[nH]c4ccccc34)CC2)cc1 the results were RGS4 act inactive, MrgX1 antag inactive, MrgX1 agonist inactive, MrgX1 PAM inactive and RGS4 inh inactive.
CCC(C)Sc1nnc(NS(=O)(=O)Cc2ccccc2)s1 (stereo not drawn) was read as RGS4 act inactive, MrgX1 antag inactive, MrgX1 agonist inactive, MrgX1 PAM inactive and RGS4 inh inactive.
CN(C)CCCN(C(=O)c1ccc(S(=O)(=O)N(C)C2CCCCC2)cc1)c1nc2ccc(Br)cc2s1 was read as RGS4 act -8.7*, MrgX1 antag inactive, MrgX1 agonist inactive, MrgX1 PAM inactive and RGS4 inh inactive.
O=C(c1ccc2nc3ccccc3c(=O)n2c1)N1CCN(Cc2ccc3c(c2)OCO3)CC1 was read as RGS4 act inactive, MrgX1 antag -9.6*, MrgX1 agonist inactive, MrgX1 PAM inactive and RGS4 inh inactive.
`CCN(CC)C(=O)COC(=O)C1=NN(c2cc(C)ccc2C)C(=O)CC1` gave RGS4 act inactive, MrgX1 antag -5.5*, MrgX1 agonist inactive, MrgX1 PAM inactive and RGS4 inh inactive.
CCCOc1ccc(N2C(=O)CC(N(CCc3ccc(OC)cc3)C(=O)c3ccccc3)C2=O)cc1 (stereo not drawn) was read as RGS4 act inactive, MrgX1 antag -4.6*, MrgX1 agonist inactive, MrgX1 PAM inactive and RGS4 inh inactive.
`O=C(OCC(=O)N1CCOCC1)c1ccc(Br)cc1` gave RGS4 act inactive, MrgX1 antag inactive, MrgX1 agonist inactive, MrgX1 PAM inactive and RGS4 inh inactive.
C=CCNCc1cc(=O)n2c(-c3ccccc3)csc2n1 was read as RGS4 act -8.8*, MrgX1 antag inactive, MrgX1 agonist inactive, MrgX1 PAM inactive and RGS4 inh inactive.
